Measured values from ChEMBL document CHEMBL1141286, “Benzochromenones from the marine crinoid Comantheria rotula inhibit hypoxia-inducible factor-1 (HIF-1) in cell-based reporter assays and differentially suppress the growth of certain tumor cell lines” (J Nat Prod, 2007).

Columns and labels:
[1] = test system: UACC-62; test: Growth inhibition of human UACC62 cells; type: functional
[2] = test system: SK-OV-3; test: Growth inhibition of human SK-OV3 cells; type: functional
[3] = test system: IGROV-1; test: Growth inhibition of human IGROV1 cells; type: functional
[4] = test system: 786-0; test: Growth inhibition of human 786-0 cells; type: functional
[5] = test system: A498; test: Growth inhibition of human A498 cells; type: functional
[6] = test system: ACHN; test: Growth inhibition of human ACHN cells; type: functional
[7] = test system: CAKI-1; test: Growth inhibition of human CAKI1 cells; type: functional
[8] = test system: SN12C; test: Growth inhibition of human SN12C cells; type: functional
[9] = test system: UO-31; test: Growth inhibition of human UO31 cells; type: functional
[10] = test system: PC-3; test: Growth inhibition of human PC3 cells; type: functional
[11] = test system: MCF7; test: Growth inhibition of human MCF7 cells; type: functional
[12] = test system: NCI/ADR-RES; test: Growth inhibition of human NCI/ADR-RES cells; type: functional
[13] = test system: Hs-578T; test: Growth inhibition of human HS578T cells; type: functional
[14] = test system: MDA-MB-435; test: Growth inhibition of human MDA-MB-435 cells; type: functional
[15] = test system: BT-549; test: Growth inhibition of human BT549 cells; type: functional
[16] = test system: T47D; test: Growth inhibition of human T47D cells; type: functional
[17] = test system: HL-60; test: Growth inhibition of human HL60 cells; type: functional
[18] = target: Hypoxia inducible factors; HIF-1-alpha, HIF-2-alpha (Homo sapiens, UniProt Q16665+Q99814); test: Inhibition of HIF1 activation in human T47D cells by TK-luciferase assay; type: cell-based
How it was run: (§1)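 HIF-1 reporter (pHRE-TK-Luc) assays in transfected PC-3 or T47D cells; HIF-1 induced by hypoxia or by the hypoxia mimetic 1,10-phenanthroline (10 μM); compounds at half-log concentrations; luciferase activity measured; IC50 from experiments in triplicate.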

[19] = Inhibition of 1,10-phenanthroline-induced HIF1 activation in PC3 cells by TK-luciferase assay; type: cell-based; conditions: Homo sapiens, PC-3; how it was run: as §1
[20] = read-out: Log LC50 (the source's name) (converted)

Question: Which results are given for COc1cc(O)cc2cc3oc(C)cc(=O)c3c(OC)c12 [COMANTHERIN]?
Answer: GI50 [1]: > 100 µM; LC50 (lethal concentration, 50% cell kill) [1]: > 100 µM; TGI ([1]; read-out: Log TGI (converted)): > 100 µM; GI50 [2]: > 100 µM; LC50 [2]: > 100 µM; TGI ([2]; read-out: Log TGI (converted)): > 100 µM; GI50 [3]: > 100 µM; CC50 [3, 20]: > 100 µM; TGI ([3]; read-out: Log TGI (converted)): > 100 µM; GI50 [4]: > 100 µM; LC50 [4]: > 100 µM; TGI ([4]; read-out: Log TGI (converted)): > 100 µM; GI50 [5]: > 100 µM; LC50 [5]: > 100 µM; TGI ([5]; read-out: Log TGI (converted)): > 100 µM; GI50 [6]: > 100 µM; CC50 [6, 20]: > 100 µM; TGI ([6]; read-out: Log TGI (converted)): > 100 µM; GI50 [7]: > 100 µM; LC50 [7]: > 100 µM; TGI ([7]; read-out: Log TGI (converted)): > 100 µM; GI50 [8]: > 100 µM; LC50 [8]: > 100 µM; TGI ([8]; read-out: Log TGI (converted)): > 100 µM; GI50 [9]: > 100 µM; LC50 [9]: > 100 µM; TGI ([9]; read-out: Log TGI (converted)): > 100 µM; GI50 [10]: 85.1 µM; LC50 [10]: > 100 µM; TGI ([10]; read-out: Log TGI (converted)): > 100 µM; GI50 [11]: > 100 µM; LC50 [11]: > 100 µM; TGI ([11]; read-out: Log TGI (converted)): > 100 µM; GI50 [12]: > 100 µM; LC50 (concentration killing 50% of cells) [12]: > 100 µM; TGI ([12]; read-out: Log TGI (converted)): > 100 µM; GI50 [13]: 21.9 µM; LC50 [13]: > 100 µM; TGI ([13]; read-out: Log TGI (converted)): > 100 µM; GI50 [14]: > 100 µM; LC50 [14]: > 100 µM; TGI ([14]; read-out: Log TGI (converted)): > 100 µM; GI50 [15]: 74.1 µM; LC50 [15]: > 100 µM; TGI ([15]; read-out: Log TGI (converted)): > 100 µM; GI50 [16]: 81.3 µM; LC50 [16]: > 100 µM; TGI ([16]; read-out: Log TGI (converted)): > 100 µM; GI50 [17]: > 100 µM; LC50 [17]: > 100 µM; TGI ([17]; read-out: Log TGI (converted)): > 100 µM; IC50 [18]: 2.9 µM; IC50 [19]: > 10 µM
